In ChEMBL document CHEMBL1156693, “Novel N-(phosphonomethyl) glycine derivatives: Design, characterization and biological activity” (Eur J Med Chem, 2008):
Activity calls are given as the source filed them. The rule behind the calls is not given here.

Columns and labels:
[1] = system: Mus musculus; assay: Clastogenic effect on C57BL mouse assessed as number of metaphase chromosomal breaks in bone marrow cells at 10 mg/kg, ip after 24 hrs; format: functional; conditions: route intraperitoneal
Method in brief: (§1)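 Inbred male and female C57Bl mice, groups of 3 males + 3 females, dosed i.p. (0.9% NaCl vehicle/negative control); mitomycin C 3.5 mg/kg positive control. Colchicine 40 mg/kg i.p. 1 h before femoral bone marrow harvest; hypotonic 0.075 M KCl 20 min at 37 °C, methanol-acetic acid fixation, Giemsa stain; ≥50 metaphases per animal scored; group mean ± SE.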

[2] = system: Mus musculus; assay: Clastogenic effect on C57BL mouse assessed as number of metaphase chromosomal breaks in bone marrow cells at 10 mg/kg, ip after 48 hrs; format: functional; conditions: route intraperitoneal; method in brief: as §1
[3] = system: Mus musculus; assay: Clastogenic effect on C57BL mouse assessed as bone marrow cells with abberation at 100 mg/kg, ip after 24 hrs; format: functional; conditions: route intraperitoneal; method in brief: as §1
[4] = system: Mus musculus; assay: Clastogenic effect on C57BL mouse assessed as number of metaphase chromosomal fragments in bone marrow cells at 100 mg/kg, ip after 48 hrs; format: functional; conditions: route intraperitoneal; method in brief: as §1
[5] = system: Mus musculus; assay: Clastogenic effect on C57BL mouse assessed as number of metaphase chromosomal breaks in bone marrow cells at 100 mg/kg, ip after 24 hrs; format: functional; conditions: route intraperitoneal; method in brief: as §1
[6] = system: Mus musculus; assay: Clastogenic effect on C57BL mouse assessed as bone marrow cells with abberation at 10 mg/kg, ip after 48 hrs; format: functional; conditions: route intraperitoneal; method in brief: as §1
[7] = system: Mus musculus; assay: Clastogenic effect on C57BL mouse assessed as number of metaphase chromosomal centromere/centromeric fusion in bone marrow cells at 10 mg/kg, ip after 24 hrs; format: functional; conditions: route intraperitoneal; method in brief: as §1
[8] = system: Mus musculus; assay: Clastogenic effect on C57BL mouse assessed as number of metaphase chromosomal fragments in bone marrow cells at 100 mg/kg, ip after 24 hrs; format: functional; conditions: route intraperitoneal; method in brief: as §1
[9] = system: Mus musculus; assay: Clastogenic effect on C57BL mouse assessed as number of metaphase chromosome telomere/telomeric fusion in bone marrow cells at 10 mg/kg, ip after 24 hrs; format: functional; conditions: route intraperitoneal; method in brief: as §1
[10] = system: EJ; assay: Cytotoxicity against human EJ cells after 72 hrs by MTT assay; format: functional, cell-based
Method in brief: (§2)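 Cells at 37 °C, 5% CO2; 293T in DMEM, others in RPMI 1640, both with 2 mM L-glutamine and 10% FCS. Seeded 10⁴ cells/well, 24 h preincubation, then compounds 0.195–200 µM (DMSO ≤1% final) for 72 h continuous. MTT added, 4 h, formazan dissolved in 5% formic acid-acidified DMSO, absorbance read; IC50 = concentration giving 50% survival decrease.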

[11] = system: LAMA-84; assay: Cytotoxicity against human LAMA-84 cells after 72 hrs by MTT assay; format: functional, cell-based; conditions: LAMA-84, 72 h; method in brief: as §2
[12] = system: Mus musculus; assay: Clastogenic effect on C57BL mouse assessed as number of metaphase chromosome telomere/telomeric fusion in bone marrow cells at 100 mg/kg, ip after 24 hrs; format: functional; conditions: route intraperitoneal; method in brief: as §1
[13] = system: Mus musculus; assay: Clastogenic effect on C57BL mouse assessed as mitotic index in bone marrow cells at 100 mg/kg, ip after 24 hrs; format: functional; conditions: route intraperitoneal
Method in brief: (§3)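 C57Bl mice (3 males + 3 females per group) given compound i.p.; saline controls. Colchicine 40 mg/kg i.p. 1 h before bone marrow harvest from femur; hypotonic KCl, fixed, Giemsa-stained slides. Mitotic index = dividing cells counted among 1500 cells per animal; per-animal values averaged as group mean ± SE.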

[14] = system: K562; assay: Cytotoxicity against human K562 cells after 72 hrs by MTT assay; format: functional, cell-based; conditions: K562, 72 h; method in brief: as §2
[15] = system: Mus musculus; assay: Clastogenic effect on C57BL mouse assessed as number of metaphase chromosomal centromere/centromeric fusion in bone marrow cells at 100 mg/kg, ip after 48 hrs; format: functional; conditions: route intraperitoneal; method in brief: as §1
[16] = system: HL-60; assay: Cytotoxicity against human HL60 cells after 72 hrs by MTT assay; format: functional, cell-based; conditions: HL-60, 72 h; method in brief: as §2
[17] = system: Mus musculus; assay: Clastogenic effect on C57BL mouse assessed as mitotic index in bone marrow cells at 10 mg/kg, ip after 48 hrs; format: functional; conditions: route intraperitoneal; method in brief: as §3
[18] = system: Mus musculus; assay: Clastogenic effect on C57BL mouse assessed as number of metaphase chromosomal fragments in bone marrow cells at 10 mg/kg, ip after 24 hrs; format: functional; conditions: route intraperitoneal; method in brief: as §1
[19] = system: Mus musculus; assay: Clastogenic effect on C57BL mouse assessed as mitotic index in bone marrow cells at 10 mg/kg, ip after 24 hrs; format: functional; conditions: route intraperitoneal; method in brief: as §3
[20] = system: Mus musculus; assay: Clastogenic effect on C57BL mouse assessed as number of metaphase chromosome telomere/telomeric fusion in bone marrow cells at 10 mg/kg, ip after 48 hrs; format: functional; conditions: route intraperitoneal; method in brief: as §1
[21] = system: HD-MY-Z; assay: Cytotoxicity against human HD-MY-Z cells after 72 hrs by MTT assay; format: functional, cell-based; method in brief: as §2
[22] = system: DOHH-2; assay: Cytotoxicity against human DOHH2 cells after 72 hrs by MTT assay; format: functional, cell-based; conditions: DOHH-2, 72 h; method in brief: as §2
[23] = system: Mus musculus; assay: Clastogenic effect on C57BL mouse assessed as number of metaphase chromosomal breaks in bone marrow cells at 100 mg/kg, ip after 48 hrs; format: functional; conditions: route intraperitoneal; method in brief: as §1
[24] = system: Mus musculus; assay: Clastogenic effect on C57BL mouse assessed as bone marrow cells with abberation at 10 mg/kg, ip after 24 hrs; format: functional; conditions: route intraperitoneal; method in brief: as §1
[25] = system: Mus musculus; assay: Clastogenic effect on C57BL mouse assessed as bone marrow cells with abberation at 100 mg/kg, ip after 48 hrs; format: functional; conditions: route intraperitoneal; method in brief: as §1
[26] = system: Mus musculus; assay: Clastogenic effect on C57BL mouse assessed as mitotic index in bone marrow cells at 100 mg/kg, ip after 48 hrs; format: functional; conditions: route intraperitoneal; method in brief: as §3
[27] = system: Mus musculus; assay: Clastogenic effect on C57BL mouse assessed as number of metaphase chromosomal centromere/centromeric fusion in bone marrow cells at 100 mg/kg, ip after 24 hrs; format: functional; conditions: route intraperitoneal; method in brief: as §1
[28] = system: Mus musculus; assay: Clastogenic effect on C57BL mouse assessed as number of metaphase chromosome telomere/telomeric fusion in bone marrow cells at 100 mg/kg, ip after 48 hrs; format: functional; conditions: route intraperitoneal; method in brief: as §1
[29] = Cytotoxicity against human 293T after 72 hrs by MTT assay; format: cell-based; conditions: HEK-293T; method in brief: as §2
[30] = system: DOHH-2; assay: Induction of apoptosis in human DOHH2 cells assessed as increase in histone-associated oligonucleotide level after 24 hrs by ELISA; format: functional, cell-based
Method in brief: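 DOHH-2 cells exposed 24 h to equitoxic compound concentrations versus untreated control; cytosolic fractions of 1 × 10⁴ cells used in sandwich ELISA (anti-histone capture, peroxidase-conjugated anti-DNA detection) for histone-associated DNA fragments, read at 405 nm; means ± SD of three independent experiments.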

[31] = system: Mus musculus; assay: Clastogenic effect on C57BL mouse assessed as number of metaphase chromosomal centromere/centromeric fusion in bone marrow cells at 10 mg/kg, ip after 48 hrs; format: functional; conditions: route intraperitoneal; method in brief: as §1
[32] = system: Mus musculus; assay: Clastogenic effect on C57BL mouse assessed as number of metaphase chromosomal fragments in bone marrow cells at 10 mg/kg, ip after 48 hrs; format: functional; conditions: route intraperitoneal; method in brief: as §1
[33] = system: Mus musculus; assay: Clastogenic effect on C57BL mouse assessed as bone marrow cells with abberation at 3.5 mg/kg, ip after 24 hrs; format: functional; conditions: route intraperitoneal
Method in brief: (§4)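 Inbred male and female C57Bl mice (20.0 ± 1.5 g), groups of 3 males + 3 females, 5 controls given 0.9% NaCl. Single i.p. dose. Colchicine 40 mg/kg i.p. 1 h before femoral bone marrow harvest. Cells in 0.075 M KCl for 20 min at 37 °C, fixed in methanol–acetic acid (3:1), stained with 5% Giemsa. At least 50 metaphases scored per animal for breaks, fragments, centromere/centromeric and telomere/telomeric fusions. Mitotic index from 1500 cells per animal. Group mean ± SE.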

[34] = system: Mus musculus; assay: Clastogenic effect on C57BL mouse assessed as mitotic index in bone marrow cells at 3.5 mg/kg, ip after 24 hrs; format: functional; conditions: route intraperitoneal; method in brief: as §4
[35] = system: Mus musculus; assay: Clastogenic effect on C57BL mouse assessed as number of metaphase chromosome telomere/telomeric fusion in bone marrow cells at 3.5 mg/kg, ip after 24 hrs; format: functional; conditions: route intraperitoneal; method in brief: as §4
[36] = system: Mus musculus; assay: Clastogenic effect on C57BL mouse assessed as number of metaphase chromosomal fragments in bone marrow cells at 3.5 mg/kg, ip after 24 hrs; format: functional; conditions: route intraperitoneal; method in brief: as §4
[37] = system: Mus musculus; assay: Clastogenic effect on C57BL mouse assessed as number of metaphase chromosomal centromere/centromeric fusion in bone marrow cells at 3.5 mg/kg, ip after 24 hrs; format: functional; conditions: route intraperitoneal; method in brief: as §4
[38] = system: Mus musculus; assay: Clastogenic effect on C57BL mouse assessed as number of metaphase chromosomal breaks in bone marrow cells at 3.5 mg/kg, ip after 24 hrs; format: functional; conditions: route intraperitoneal; method in brief: as §4

Compound	Activity [1]	Activity [2]	Activity [3] [%]	Activity [4]	Activity [5]	Activity [6] [%]	Activity [7]	Activity [8]	Activity [9]	IC50 [10] [µM]	IC50 [11] [µM]	Activity [12]	Activity [13] [%]	IC50 [14] [µM]	Activity [15]	IC50 [16] [µM]	Activity [17] [%]	Activity [18]	Activity [19] [%]	Activity [20]	also measured
COP(=O)(CNC1(C(=O)O)CCCCCCCCCCC1)OC	4	2	4.29	6	4	5	11	0	0	111	67.3	0	11.82	47.1	11	41.4	8.6	2	11.13	0	IC50 [21]: 67.3 µM; IC50 [22]: 20.1 µM; Activity [23]: 6; Activity [24]: 5.57%; Activity [25]: 10%; Activity [26]: 12.82%; Activity [27]: 11; Activity [28]: 2; IC50 [29]: 159 µM; Activity [30]: Active; Activity [31]: 12; Activity [32]: 1
COP(=O)(CNC1(C(=O)O)CCCCCCC1)OC	2	0	5.43	0	4	4.67	10	3	0	115	71.4	1	13.06	79.1	12	73.5	13.95	1	11.35	0	IC50 [21]: 127 µM; IC50 [22]: 37.4 µM; Activity [23]: 3; Activity [24]: 3.71%; Activity [25]: 5%; Activity [26]: 9.67%; Activity [27]: 11; Activity [28]: 0; IC50 [29]: 176 µM; Activity [30]: Active; Activity [31]: 14; Activity [32]: 1
COP(=O)(CNC1(C(=O)O)CCCCC1)OC	4	6	8.34	0	7	5.33	11	1	0	116	98.6	0	7.15	128	12	136	6.71	0	7.27	0	IC50 [21]: 164 µM; IC50 [22]: 84.2 µM; Activity [23]: 14; Activity [24]: 5.33%; Activity [25]: 7.42%; Activity [26]: 9.23%; Activity [27]: 20; Activity [28]: 0; IC50 [29]: > 200 µM; Activity [31]: 9; Activity [32]: 1
COP(=O)(CNC1(C(=O)O)CCCC1)OC	7	6	7	0	8	5.77	9	3	0	> 200	162	0	10.97	> 200	8	157	10.66	1	10.39	1	IC50 [21]: > 200 µM; IC50 [22]: 145 µM; Activity [23]: 6; Activity [24]: 4.85%; Activity [25]: 6.4%; Activity [26]: 8.33%; Activity [27]: 10; Activity [28]: 2; IC50 [29]: > 200 µM; Activity [31]: 13; Activity [32]: 0
COP(=O)(CNC1(C(=O)O)CCCCCC1)OC	3	0	3.33	0	7	1	7	0	0	151	91.2	0	13.24	101	3	85.9	9.58	0	14.37	0	IC50 [21]: 169 µM; IC50 [22]: 88.1 µM; Activity [23]: 4; Activity [24]: 2.85%; Activity [25]: 2.72%; Activity [26]: 12%; Activity [27]: 3; Activity [28]: 0; IC50 [29]: > 200 µM; Activity [31]: 3; Activity [32]: 0
CO[C@@]12[C@H](COC(N)=O)C3=C(C(=O)C(C)=C(N)C3=O)N1C[C@@H]1N[C@@H]12 [MITOMYCIN]																					Activity [33]: 46.67%; Activity [34]: 5.49%; Activity [35]: 0; Activity [36]: 13; Activity [37]: 11; Activity [38]: 10
